Data set [1] concerns the target Serine/threonine-protein kinase MRCK beta (Homo sapiens) (UniProt Q9Y5S2). Briefly: Inhibition of recombinant human MRCKbeta (1 to 473 residues) at 1 uM using KKRNRTLTV as substrate measured after 40 mins in presence of [gamma33P]ATP by scintillation counting method relative to control.
Data set [2] deals with A549. The experiment in a line: Downregulation of NANOG in human A549 cells at 0.25 to 1 uM by Western blot analysis. Type of data set: functional, cell-based.
The subject of data set [3] is A549. The experiment in a line: Inhibition of tumorsphere formation in human A549 cells after 2 weeks by microscopic analysis. It counts as functional, cell-based.
Data set [4] concerns the target BDNF/NT-3 growth factors receptor (Homo sapiens) (UniProt Q16620). Briefly: Inhibition of recombinant human TRKB (455 to end residues) at 1 uM using poly(Glu, Tyr) 4:1 as substrate measured after 40 mins in presence of [gamma33P]ATP by scintillation counting method relative to control.
Data set [5] deals with Macrophage-stimulating protein receptor (Homo sapiens) (UniProt Q04912). Briefly: Inhibition of human Ron (983 to end residues) at 1 uM using GGMEDIYFEFMGGKKK as substrate measured after 40 mins in presence of [gamma33P]ATP by scintillation counting method relative to control. A digest of the protocol: (§1)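 Percent inhibition of kinase activity at a single compound concentration, measured by the outsourced Eurofins KinaseProfiler panel. Values are the mean of two independent experiments.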
Chain of Macrophage-stimulating protein receptor (Homo sapiens) (Q04912 25-304 limits assumed): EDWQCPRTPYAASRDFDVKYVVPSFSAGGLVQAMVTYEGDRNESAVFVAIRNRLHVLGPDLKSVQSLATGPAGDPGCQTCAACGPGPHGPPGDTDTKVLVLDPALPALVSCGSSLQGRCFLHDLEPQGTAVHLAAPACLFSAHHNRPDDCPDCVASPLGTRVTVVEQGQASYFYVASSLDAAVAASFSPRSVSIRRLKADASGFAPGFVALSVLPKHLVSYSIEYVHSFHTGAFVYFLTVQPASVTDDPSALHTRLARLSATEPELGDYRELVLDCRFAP
Chain of Macrophage-stimulating protein receptor (Homo sapiens) (Q04912 310-1400 limits assumed): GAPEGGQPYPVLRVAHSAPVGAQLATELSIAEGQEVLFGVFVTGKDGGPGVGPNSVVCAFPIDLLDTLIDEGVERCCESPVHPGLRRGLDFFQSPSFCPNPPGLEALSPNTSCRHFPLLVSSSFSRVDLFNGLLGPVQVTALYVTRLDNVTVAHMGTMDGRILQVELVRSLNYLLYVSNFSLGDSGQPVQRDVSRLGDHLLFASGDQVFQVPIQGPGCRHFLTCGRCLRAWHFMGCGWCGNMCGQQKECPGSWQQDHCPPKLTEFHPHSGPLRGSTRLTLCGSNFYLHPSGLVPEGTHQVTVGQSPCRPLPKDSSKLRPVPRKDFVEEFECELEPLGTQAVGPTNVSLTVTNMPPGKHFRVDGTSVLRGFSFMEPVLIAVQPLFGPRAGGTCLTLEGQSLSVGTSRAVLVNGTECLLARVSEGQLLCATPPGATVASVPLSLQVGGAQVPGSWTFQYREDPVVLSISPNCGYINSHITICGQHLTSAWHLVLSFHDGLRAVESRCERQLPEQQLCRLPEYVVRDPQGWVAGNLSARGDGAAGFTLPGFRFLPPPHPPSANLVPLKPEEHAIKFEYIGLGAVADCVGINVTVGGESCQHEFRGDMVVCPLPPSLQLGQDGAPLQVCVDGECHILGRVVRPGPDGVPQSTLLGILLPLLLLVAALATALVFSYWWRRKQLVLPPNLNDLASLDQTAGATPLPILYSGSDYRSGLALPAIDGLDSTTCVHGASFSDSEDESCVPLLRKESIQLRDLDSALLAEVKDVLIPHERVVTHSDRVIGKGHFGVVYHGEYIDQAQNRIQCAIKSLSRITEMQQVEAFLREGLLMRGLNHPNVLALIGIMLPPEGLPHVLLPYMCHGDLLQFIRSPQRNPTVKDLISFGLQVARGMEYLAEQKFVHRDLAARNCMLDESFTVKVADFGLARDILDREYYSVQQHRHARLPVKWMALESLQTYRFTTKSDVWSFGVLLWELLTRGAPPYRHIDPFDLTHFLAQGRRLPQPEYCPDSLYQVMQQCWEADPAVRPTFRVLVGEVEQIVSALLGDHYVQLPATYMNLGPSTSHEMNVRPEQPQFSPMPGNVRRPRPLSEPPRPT

Data set [6] deals with Platelet-derived growth factor receptor alpha (Homo sapiens), P16234 [V561D]. The experiment in a line: Inhibition of recombinant human PDGFRalpha (550 to end residues) V561D mutant at 1 uM using GGMEDIYFEFMGGKKK as substrate measured after 40 mins in presence of [gamma33P]ATP by scintillation counting method relative to control.
Chain of Platelet-derived growth factor receptor alpha (Homo sapiens), P16234 [V561D] (P16234 whole entry V561D, the tested form may be a part): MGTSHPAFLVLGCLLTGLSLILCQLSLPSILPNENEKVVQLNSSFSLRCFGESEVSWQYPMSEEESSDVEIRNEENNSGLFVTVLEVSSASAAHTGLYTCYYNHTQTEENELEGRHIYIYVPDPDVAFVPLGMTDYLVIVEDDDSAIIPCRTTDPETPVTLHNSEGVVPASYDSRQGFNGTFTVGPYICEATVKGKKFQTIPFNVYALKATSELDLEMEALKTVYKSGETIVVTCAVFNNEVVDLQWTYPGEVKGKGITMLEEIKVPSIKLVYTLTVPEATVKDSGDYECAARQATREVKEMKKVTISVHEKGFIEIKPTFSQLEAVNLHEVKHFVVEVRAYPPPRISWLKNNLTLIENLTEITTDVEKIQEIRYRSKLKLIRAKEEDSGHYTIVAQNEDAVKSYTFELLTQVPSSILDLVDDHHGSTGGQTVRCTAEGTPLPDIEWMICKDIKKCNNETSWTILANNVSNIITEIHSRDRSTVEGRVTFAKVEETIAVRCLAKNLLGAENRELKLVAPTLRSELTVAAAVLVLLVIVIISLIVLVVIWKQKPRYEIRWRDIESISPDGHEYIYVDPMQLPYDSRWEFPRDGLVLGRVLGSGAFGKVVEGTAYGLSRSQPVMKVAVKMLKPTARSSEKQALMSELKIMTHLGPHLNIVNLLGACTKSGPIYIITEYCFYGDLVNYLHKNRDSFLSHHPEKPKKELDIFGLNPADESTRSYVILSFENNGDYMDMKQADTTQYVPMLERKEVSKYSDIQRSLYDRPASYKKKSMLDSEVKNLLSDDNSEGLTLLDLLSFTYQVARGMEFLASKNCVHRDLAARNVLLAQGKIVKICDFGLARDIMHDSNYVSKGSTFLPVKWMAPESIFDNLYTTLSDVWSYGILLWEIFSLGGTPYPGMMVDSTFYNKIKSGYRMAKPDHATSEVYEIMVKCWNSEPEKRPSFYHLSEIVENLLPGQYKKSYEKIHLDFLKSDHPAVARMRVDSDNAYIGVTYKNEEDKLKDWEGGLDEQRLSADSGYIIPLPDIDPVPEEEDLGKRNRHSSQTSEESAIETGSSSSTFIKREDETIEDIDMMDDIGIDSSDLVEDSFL
Data set [7] addresses Ephrin type-A receptor 4 (Homo sapiens) (UniProt P54764). The experiment in a line: Inhibition of recombinant human EphA4 (601 to 892 residues) at 1 uM using poly(Glu, Tyr) 4:1 as substrate measured after 40 mins in presence of [gamma33P]ATP by scintillation counting method relative to control. The procedure, abridged:
(§2)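 Single-point inhibition at 1 µM was measured in the Eurofins KinaseProfiler panel. Values are the mean of two independent experiments.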

Data set [8] has as its target Mitogen-activated protein kinase kinase kinase kinase 2 (Homo sapiens) (UniProt Q12851). Briefly: Inhibition of recombinant human GCK (1 to 473 residues) at 1 uM using myelin basic protein as substrate measured after 40 mins in presence of [gamma33P]ATP by scintillation counting method relative to control.
Data set [9] addresses Rhodopsin kinase GRK7 (Homo sapiens) (UniProt Q8WTQ7). The experiment in a line: Inhibition of recombinant full-length human GRK7 at 1 uM using casein as substrate measured after 40 mins in presence of [gamma33P]ATP by scintillation counting method relative to control.
In data set [10] the target is Casein kinase II subunit alpha (Homo sapiens) (UniProt P68400). Briefly: Inhibition of full length recombinant human CK2alpha1 at 1 uM using RRRDDDSDDD as substrate measured after 40 mins in presence of [gamma33P]ATP by scintillation counting method relative to control.
Chain of Casein kinase II subunit alpha (Homo sapiens) (P68400 whole entry, looked up): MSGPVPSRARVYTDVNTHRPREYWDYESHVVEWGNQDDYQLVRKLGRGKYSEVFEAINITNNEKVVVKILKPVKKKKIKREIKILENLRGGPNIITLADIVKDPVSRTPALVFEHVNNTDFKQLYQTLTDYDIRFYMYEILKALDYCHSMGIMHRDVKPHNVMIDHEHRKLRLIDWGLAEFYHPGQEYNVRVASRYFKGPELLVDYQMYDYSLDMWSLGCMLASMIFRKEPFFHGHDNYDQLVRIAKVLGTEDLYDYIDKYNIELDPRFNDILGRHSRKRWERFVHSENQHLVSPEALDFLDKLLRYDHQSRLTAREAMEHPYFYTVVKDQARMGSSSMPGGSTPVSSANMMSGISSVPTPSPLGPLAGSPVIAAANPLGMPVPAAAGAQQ
The test system of data set [11] is NCI-H1299. The experiment in a line: Downregulation of SOX2 in human H1299 cells at 0.25 to 1 uM by Western blot analysis. It counts as functional, cell-based. Background: In western blotting, separated proteins are transferred to a membrane and probed.
In data set [12] the target is Ribosomal protein S6 kinase alpha-1 (Homo sapiens) (UniProt Q15418). Briefly: Inhibition of recombinant full-length human Rsk1 at 1 uM using KKKNRTLSVA as substrate measured after 40 mins in presence of [gamma33P]ATP by scintillation counting method relative to control.
The subject of data set [13] is Tyrosine-protein kinase ABL1 (Homo sapiens), P00519 [T315I]. Briefly: Inhibition of recombinant human ABL T315I mutant (27 to end residues) at 1 uM using EAIYAAPFAKKK as substrate measured after 40 mins in presence of [gamma33P]ATP by scintillation counting method relative to control.
The test system of data set [14] is Tyrosine-protein kinase ABL1 (Homo sapiens), P00519 [M351T]. Briefly: Inhibition of human ABL M351T mutant (27 to end residues) at 1 uM using EAIYAAPFAKKK as substrate measured after 40 mins in presence of [gamma33P]ATP by scintillation counting method relative to control. The procedure, abridged:
as §1

The subject of data set [15] is NCI-H1299. Briefly: Induction of cell cycle arrest in human H1299 cells assessed as accumulation of cells at G0/G1 phase at 1 uM after 24 hrs by propidium iodide/RNase staining based flow cytometric analysis. Type of data set: functional. The procedure, abridged:
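A549 and H1299 plated at 5×10^5 cells/mL in 6-well plates, treated after adherence for 24 h. Washed with PBS, fixed overnight in ice-cold 75% ethanol, stained with propidium iodide plus RNase A for 30 min at 37 °C, analysed by flow cytometry for phase distribution. Means ± SD, three independent experiments.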
Background: Flow cytometry measures light scatter and fluorescence of single cells or particles in a stream.

Data set [16] concerns PI3-kinase p110-alpha/p85-alpha (Homo sapiens), P27986+P42336 [E545K]. The experiment in a line: Inhibition of recombinant full-length human PI3K p110alpha/p85alpha E545K mutant at 1 uM using phosphatidylinositol-4, 5-bisphosphate as substrate measured after 40 mins by HTRF assay relative to control. Type of data set: protein-complex assay. (TR-FRET usually uses a lanthanide donor and a delayed reading to cut background.)

The nature of data set [17]: Intrinsic clearance in human liver microsomes at 2 uM in presence of NADPH measured up to 1 hr by HPLC analysis. Type of data set: ADME, Microsome.
In data set [18] the target is Eukaryotic translation initiation factor 2-alpha kinase 1 (Homo sapiens) (UniProt Q9BQI3). The experiment in a line: Inhibition of recombinant human HRI (140 to end residues) at 1 uM using RSRSRSRSRSRSRSR as substrate measured after 120 mins in presence of [gamma33P]ATP by scintillation counting method relative to control.
Data set [19] has as its target Tyrosine-protein kinase Fer (Homo sapiens) (UniProt P16591). Briefly: Inhibition of recombinant human FER (541 to end residues) at 1 uM using KKKSPGEYVNIEFG as substrate measured after 40 mins in presence of [gamma33P]ATP by scintillation counting method relative to control.
Data set [20] deals with Serine/threonine-protein kinase PAK 3 (Homo sapiens) (UniProt O75914). The experiment in a line: Inhibition of recombinant full-length human PAK3 at 1 uM using RRRLSFAEPG as substrate measured after 40 mins in presence of [gamma33P]ATP by scintillation counting method relative to control.
Chain of Serine/threonine-protein kinase PAK 3 (Homo sapiens) (O75914 whole entry, looked up): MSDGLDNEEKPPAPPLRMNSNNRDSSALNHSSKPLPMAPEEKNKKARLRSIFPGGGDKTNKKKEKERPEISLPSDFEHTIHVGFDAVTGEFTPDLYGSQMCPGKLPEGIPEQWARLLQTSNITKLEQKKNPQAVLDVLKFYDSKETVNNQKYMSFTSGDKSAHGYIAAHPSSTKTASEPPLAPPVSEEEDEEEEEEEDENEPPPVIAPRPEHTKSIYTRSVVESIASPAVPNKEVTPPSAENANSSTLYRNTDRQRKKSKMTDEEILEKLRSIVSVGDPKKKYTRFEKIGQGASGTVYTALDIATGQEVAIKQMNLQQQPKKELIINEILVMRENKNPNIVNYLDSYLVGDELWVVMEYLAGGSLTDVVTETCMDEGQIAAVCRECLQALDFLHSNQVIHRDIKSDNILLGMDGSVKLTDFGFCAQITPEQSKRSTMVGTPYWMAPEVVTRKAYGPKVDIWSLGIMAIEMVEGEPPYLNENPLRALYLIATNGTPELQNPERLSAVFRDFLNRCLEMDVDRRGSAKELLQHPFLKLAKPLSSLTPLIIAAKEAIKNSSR
Data set [21] deals with Proto-oncogene tyrosine-protein kinase receptor Ret (Homo sapiens), P07949 [V804M]. The experiment in a line: Inhibition of human Ret V804M mutant (658 to end residues) at 1 uM using KKKVSRSGLYRSPSMPENLNRPR as substrate measured after 40 mins in presence of [gamma33P]ATP by scintillation counting method relative to control. A digest of the protocol: as §1
For data set [22], the target named is Activin receptor type-1 (Homo sapiens) (UniProt Q04771). The experiment in a line: Inhibition of recombinant human ALK2 (147 to end residues) at 1 uM using casein as substrate measured after 40 mins in presence of [gamma33P]ATP by scintillation counting method relative to control. The procedure, abridged: as §2
Chain of Activin receptor type-1 (Homo sapiens) (Q04771 whole entry): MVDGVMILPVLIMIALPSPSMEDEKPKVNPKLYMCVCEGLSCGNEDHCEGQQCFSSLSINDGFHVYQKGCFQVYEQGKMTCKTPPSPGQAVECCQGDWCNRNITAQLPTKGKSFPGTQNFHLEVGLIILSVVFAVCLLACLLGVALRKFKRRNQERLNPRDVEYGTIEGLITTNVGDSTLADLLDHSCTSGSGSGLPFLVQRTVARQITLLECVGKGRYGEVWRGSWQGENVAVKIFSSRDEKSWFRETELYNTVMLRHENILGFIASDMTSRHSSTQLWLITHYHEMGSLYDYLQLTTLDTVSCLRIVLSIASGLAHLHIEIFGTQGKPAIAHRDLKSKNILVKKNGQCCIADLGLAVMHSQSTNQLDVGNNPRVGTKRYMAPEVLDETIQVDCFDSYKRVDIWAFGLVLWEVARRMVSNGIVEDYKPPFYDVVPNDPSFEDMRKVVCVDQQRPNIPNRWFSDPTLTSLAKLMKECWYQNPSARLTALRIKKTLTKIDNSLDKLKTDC
Data set [23] addresses Serine/threonine-protein kinase Chk2 (Homo sapiens) (UniProt O96017). The experiment in a line: Inhibition of recombinant human CHK2 (5 to end residues) at 1 uM using KKKVSRSGLYRSPSMPENLNRPR as substrate measured after 40 mins in presence of [gamma33P]ATP by scintillation counting method relative to control. A digest of the protocol: as §2

The source made the active and inactive calls. The calls are words filed in the database; no cut-off is given here.

Chain of BDNF/NT-3 growth factors receptor (Homo sapiens) (Q16620 32-822 limits assumed): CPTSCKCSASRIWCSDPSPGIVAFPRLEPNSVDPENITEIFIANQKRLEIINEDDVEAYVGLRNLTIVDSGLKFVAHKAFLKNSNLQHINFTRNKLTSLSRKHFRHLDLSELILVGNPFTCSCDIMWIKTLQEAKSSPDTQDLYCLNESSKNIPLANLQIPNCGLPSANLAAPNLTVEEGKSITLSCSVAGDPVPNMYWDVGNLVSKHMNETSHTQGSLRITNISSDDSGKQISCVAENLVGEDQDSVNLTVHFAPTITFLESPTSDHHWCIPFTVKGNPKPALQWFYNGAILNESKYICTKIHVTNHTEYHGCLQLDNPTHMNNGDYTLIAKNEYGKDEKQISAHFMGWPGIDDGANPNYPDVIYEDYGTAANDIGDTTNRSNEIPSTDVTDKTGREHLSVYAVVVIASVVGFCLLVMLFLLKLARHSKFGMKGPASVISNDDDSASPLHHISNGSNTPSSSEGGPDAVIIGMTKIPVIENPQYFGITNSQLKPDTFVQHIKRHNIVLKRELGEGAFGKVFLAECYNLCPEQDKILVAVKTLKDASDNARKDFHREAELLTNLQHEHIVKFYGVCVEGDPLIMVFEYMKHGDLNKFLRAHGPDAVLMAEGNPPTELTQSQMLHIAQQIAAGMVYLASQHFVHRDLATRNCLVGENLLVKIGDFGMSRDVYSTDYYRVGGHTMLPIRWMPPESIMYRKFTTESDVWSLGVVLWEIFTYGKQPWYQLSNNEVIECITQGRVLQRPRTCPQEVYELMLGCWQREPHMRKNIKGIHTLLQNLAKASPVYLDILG

As to `CN(C)C(=O)c1cc2cnc(Nc3ccc(NC(=O)CCCCCCCN=C=S)cc3)nc2n1C1CCCC1`, the inhibition in [1] was 7%; with A549 [3], “Dose-dependent effect”; in data set [4], 92%; in data set [5], 72%; in [6] it was 90%; in data set [7], 1%. The inhibition was 81% in [8]; 9% in data set [9]; -5% in [10]; 21% in data set [12]; 38% in [13]; 49% in data set [14]. Moreover, the inhibition turned out to be 4% in data set [16]; 30% in data set [18]; 7% in [19]; 2% in [20]; 58% in data set [21]; 11% in data set [22]. Further, the inhibition in data set [23] turned out to be 32%. Besides, the result with A549 [2] and in the data set with NCI-H1299 [11] was Active. For the same compound, the outcome in the data set on NCI-H1299 [15] was inactive. The CLH in data set [17] was 70 µL/min/mg.

By inhibition is commonly meant the relative decrease from the control value, in per cent.
